The nature of data set [1]: Cmax in cage fluid of Albino guiena pig at 12.5 mg/kg, ip after 12 hrs. The format is ADME, organism-based, Cavia porcellus, Interstitial fluid. Also noted: dose 12.5 mg/kg, route intraperitoneal. The following applies: guinea pig.
The test system of data set [2] is Staphylococcus aureus. The experiment in a line: Antibacterial activity against methicillin-resistant Staphylococcus aureus ATCC 43300 by macrodilution method. The format is functional. Put shortly: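 Broth macrodilution MIC in Mueller-Hinton broth per CLSI. Inoculum 1 × 10^5 to 5 × 10^5 CFU/ml. Ten twofold drug dilutions, 18 h at 37°C without shaking. MIC is the lowest concentration with no visible growth. Triplicate.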

Data set [3] in a line: Cmin in cage fluid of Albino guiena pig at 12.5 mg/kg, ip after 12 hrs. The format is ADME, organism-based, Cavia porcellus. More on the design: dose 12.5 mg/kg, route intraperitoneal. The conditions noted are these: guinea pig, read-out: Cmin.
Data set [4] relates to Staphylococcus aureus. The data set is described as follows: Antibacterial activity against 1 x10'6 to 5 x10^6 CFU/ml methicillin-resistant Staphylococcus aureus ATCC 43300 assessed as bacterial regrowth after 24 hrs by time kill study. The format is functional, organism-based. Put shortly:
(§1)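 MRSA inoculum of 1 × 10^6 to 5 × 10^6 CFU/ml in 10 ml Mueller-Hinton broth. Drug at 1× and 4× MIC; drug-free growth control. Incubated at 37°C. Aliquots plated on Mueller-Hinton agar at 0, 6 and 24 h. Quantification limit 200 CFU/ml. Mean log10 CFU/ml reduction ± SD.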

In data set [5] the test system is Staphylococcus aureus. The experiment in a line: Antibacterial activity against methicillin-resistant Staphylococcus aureus ATCC 43300 infected in Albino guiena pig assessed as no. of culture-negative cage fluid samples at 12.5 mg/kg measured on day 4 postinfection. The format is functional. Put shortly:
(§2)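 Same guinea pig cage infection and intraperitoneal 4-day, twice-daily regimen. Cage fluid cultured on day 4 and day 10. Result is the number of cage fluid samples without detectable MRSA growth over the total cages per group.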

Data set [6] deals with Staphylococcus aureus. The data set is described as follows: Antibacterial activity against methicillin-resistant Staphylococcus aureus ATCC 43300 infected in Albino guiena pig assessed as decrease in planktonic bacterial counts in cage fluid at 12.5 mg/kg after measured on day 10 postinfection. The format is functional. Put shortly: (§3)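 Guinea pig subcutaneous cage model infected with 2 × 10^4 CFU MRSA. Intraperitoneal dosing every 12 h for 4 days, starting day 1. Cage-fluid CFU counted on day 1, day 4 (before last dose) and day 10. Δlog10 CFU/ml is day 4 or day 10 minus day 1. Quantification limit 1,000 CFU/ml; negatives set to 3 log10. Median and IQR.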

Data set [7] relates to Staphylococcus aureus. The data set is described as follows: Antibacterial activity against methicillin-resistant Staphylococcus aureus ATCC 43300 infected in Albino guiena pig assessed as no. of culture-negative cage fluid samples at 12.5 mg/kg measured on day 10 postinfection. The format is functional. Put shortly: as §2
In data set [8] the test system is Staphylococcus aureus. The experiment in a line: Antibacterial activity against 1 x10'6 to 5 x10^6 CFU/ml methicillin-resistant Staphylococcus aureus ATCC 43300 assessed as log decrease in bacterial count at MIC after 6 hrs by time kill study. The format is functional. Put shortly: as §1
Data set [9] in a line: Tmax in cage fluid of Albino guiena pig at 12.5 mg/kg, ip. The format is ADME, organism-based, Cavia porcellus. More on the design: dose 12.5 mg/kg, route intraperitoneal. The conditions noted are these: guinea pig.
Data set [10] in a line: AUC (0 to 24 hrs) in cage fluid of Albino guiena pig at 12.5 mg/kg, ip. The format is ADME, organism-based, Cavia porcellus. Also noted: time < 24 hr, dose 12.5 mg/kg, route intraperitoneal. The following applies: guinea pig.
Data set [11] relates to Staphylococcus aureus. The data set is described as follows: Antibacterial activity against methicillin-resistant Staphylococcus aureus ATCC 43300 during logarithmic growth phase by macrodilution method. The format is functional.
Data set [12] deals with Staphylococcus aureus. The data set is described as follows: Antibacterial activity against methicillin-resistant Staphylococcus aureus ATCC 43300 during stationary growth phase by macrodilution method. The format is functional.
Data set [13] relates to Staphylococcus aureus. The data set is described as follows: Antibacterial activity against methicillin-resistant Staphylococcus aureus ATCC 43300 infected in Albino guiena pig assessed as decrease in planktonic bacterial counts in cage fluid at 12.5 mg/kg measured on day 4 postinfection. The format is functional. Put shortly: as §3
The test system of data set [14] is Staphylococcus aureus. The experiment in a line: Antibacterial activity against 1 x10'6 to 5 x10^6 CFU/ml methicillin-resistant Staphylococcus aureus ATCC 43300 assessed as log decrease in bacterial count at 4 times MIC after 6 hrs by time kill study. The format is functional. Put shortly: as §1
Data set [15] concerns Staphylococcus aureus. The data set is described as follows: Antibacterial activity against 1 x10'6 to 5 x10^6 CFU/ml methicillin-resistant Staphylococcus aureus ATCC 43300 assessed as percent resistant isolates at MIC after 24 hrs by time kill study. The format is functional.

≈ marks a conversion by molar mass, not a printed value. Calls of active or inactive are those of the source. The calls are words filed in the database; no cut-off is given here.

In turn, `CO[C@H]1/C=C/O[C@@]2(C)Oc3c(C)c(O)c4c(O)c(c(/C=N/N5CCN(C)CC5)c(O)c4c3C2=O)NC(=O)/C(C)=C\C=C\[C@H](C)[C@H](O)[C@@H](C)[C@@H](O)[C@@H](C)[C@H](OC(C)=O)[C@@H]1C` [RIFAMPIN] showed a Cmax in data set [1] of 1000 ng/mL. In addition, 0.01 µg/mL (≈ 0.0122 µM) was the least that counted as inhibitory against Staphylococcus aureus [2] (MIC). The concentration at 12 h in data set [3] came to 100 ng/mL. Besides, the result with Staphylococcus aureus [4] was inactive. For the same molecule, the Activity in the data set on Staphylococcus aureus [5] is 50%; in the data set with Staphylococcus aureus [7], 92%; in the data set on Staphylococcus aureus [15], 94%. Besides, the log10CFU/ml is given as below 3 with Staphylococcus aureus [6], 0.5 in the data set with Staphylococcus aureus [8], 3.1 with Staphylococcus aureus [13] and 0.5 with Staphylococcus aureus [14]. In addition, the Tmax in data set [9] turned out to be 2.1 h. The exposure AUC(0-t) at 24 h in data set [10] was found to be 4600 ng·h/mL. Moreover, the minimal bactericidal concentration (MBC) in the data set with Staphylococcus aureus [11] is 0.08 µg/mL (≈ 0.0972 µM); in the data set on Staphylococcus aureus [12], 2.5 µg/mL (≈ 3.04 µM).

By Cmax is commonly meant the highest concentration seen after dosing. Usually MIC stands for the least concentration at which growth counts as inhibited. High values mean a less susceptible organism, low ones a more susceptible organism. Broadly, the Tmax is the time at which the peak concentration occurs. By AUC(0-t) is commonly meant exposure summed from dosing to a finite time, without extrapolation to infinity. A high value points to high exposure. What is called MBC is the lowest tested concentration that kills the bacteria rather than only halting them. Low values mean greater bactericidal potency, high ones weaker bactericidal potency.

For the origin of these results see ChEMBL document CHEMBL1629645 (Antimicrob Agents Chemother, 2009).
